Only some compounds are listed: those with a hit (about 0.77% of all), similar ones and a draw of the others.
hIAP block: human IAP inhibitors, primary screen, biochemical, luminescence, uHTS; inhibition, % at 10 µM; Intestinal-type alkaline phosphatase (Homo sapiens), P09923; AID 2544, 2010; hit rate 0.12% among 330,000; purified IAP, CDP-Star luminescence, 30 min;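 active means inhibition reaching a set limit with compound at 10 µM in the primary screen, cut at about 35% in these data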;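 further: plate controls were DMSO wells with enzyme for no effect and no-enzyme buffer wells for full effect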
Target sequence (P09923 whole entry, looked up): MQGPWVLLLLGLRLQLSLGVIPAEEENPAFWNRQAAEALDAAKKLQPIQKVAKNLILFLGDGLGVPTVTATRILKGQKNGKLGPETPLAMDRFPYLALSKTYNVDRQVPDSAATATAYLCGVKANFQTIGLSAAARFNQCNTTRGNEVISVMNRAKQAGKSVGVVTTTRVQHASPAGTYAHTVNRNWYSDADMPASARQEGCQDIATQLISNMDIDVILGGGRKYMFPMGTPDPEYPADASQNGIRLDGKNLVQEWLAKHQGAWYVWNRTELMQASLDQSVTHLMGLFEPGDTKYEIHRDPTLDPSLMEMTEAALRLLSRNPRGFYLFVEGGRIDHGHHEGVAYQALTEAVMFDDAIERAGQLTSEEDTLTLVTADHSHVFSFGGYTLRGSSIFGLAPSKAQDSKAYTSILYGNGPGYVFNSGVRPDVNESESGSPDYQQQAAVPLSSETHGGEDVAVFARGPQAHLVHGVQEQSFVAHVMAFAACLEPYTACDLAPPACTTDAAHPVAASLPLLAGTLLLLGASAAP
bIAP act: bovine intestinal alkaline phosphatase activators, primary screen, biochemical, bovine IAP, CDP-star luminescence | activation factor at 20 µM | purified bovine IAP, 30 min; active compounds read high; fold of DMSO-control signal, blank-subtracted | alkaline phosphatase, intestinal [Bos taurus] | AID 1016, 2008 | hit rate 0.17% among 200,000;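 active means activation factor of 2 or more at 20 µM, a signal rise over negative controls twice the positive control's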
mIAP act: activators of mouse IAP, primary screen, biochemical, luminescence, uHTS; intestinal alkaline phosphatase [Mus musculus]; muIAP, CDP-Star luminescence, 30 min; active compounds read high; 1 = vehicle-only enzyme signal, 0 = enzyme-free wells; activation factor at 10 µM; hit rate 0.24% among 330,000; AID 2805, 2010;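 active means activation factor of at least 2 at 20 µM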
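System: Mouse IAP enzyme | Also added: CDP-Star substrate | Dosing: Compounds dispensed in DMSO | Schedule: 30 min enzyme-substrate-compound incubation at room temperature | Technique: Chemiluminescence readout | Control set: DMSO-only wells and no-enzyme negative control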
bIAP inhibitor: bovine intestinal alkaline phosphatase inhibitors, primary screen, selectivity assay for TNAP inhibitor project, biochemical, bovine IAP, CDP-star luminescence; alkaline phosphatase, intestinal [Bos taurus]; purified bovine IAP, 30 min; inhibition, % at 20 µM; 190,000 tested, under 10 active;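 active means over 50% inhibition of intestinal alkaline phosphatase at 20 µM in the single-dose screen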
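Assay system – bovine IAP enzyme · Quantity – bovine IAP at 1/65,000,000 final dilution · Detection – CDP-star luminescence signal · Times – 30 min reaction at room temperature · Also added – CDP-star substrate at 30 µM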
hIAP activ: human IAP activators, primary screen, biochemical, luminescence, uHTS; Intestinal-type alkaline phosphatase (Homo sapiens), P09923; hit rate 0.16% among 330,000; purified human IAP, CDP-Star luminescence, 30 min; active compounds read high; 1 = vehicle-only enzyme, 0 = enzyme-free background; activation factor at 10 µM;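 active means activation factor of the enzyme at least 2-fold when tested at 20 µM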
mIAP inh: inhibitors of mouse IAP, primary screen, biochemical, luminescence, uHTS | inhibition, % at 10 µM | hit rate 0.2% among 330,000 | AID 2806, 2010 | purified mouse IAP, CDP-Star luminescence, 30 min | intestinal alkaline phosphatase [Mus musculus];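 active means inhibition of at least 40% at 10 µM in the primary screen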;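 further: plate controls were DMSO with enzyme for no effect and no enzyme wells for full effect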
hIAP act confirm: human IAP activators, confirmation, biochemical, luminescence, single concentration, uHTS hits. shares compounds with hIAP activ. purified IAP, CDP-Star luminescence, 30 min; active compounds read low. activation (%Activity, negative = activation), % at 8.3 µM. hit rate 10% among 880. AID 434926, 2010;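 active means at least twofold enzyme activation in any of six single-dose repeats, which the averaged readout prints as negative percent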
mIAP inh conf: inhibitors of mouse IAP, confirmation, biochemical, luminescence, single concentration; shares compounds with mIAP inh; purified mouse IAP, CDP-Star luminescence, 30 min; inhibition, % at 10 µM; hit rate 4.7% among 11,000;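 active means inhibition of at least 40% at 10 µM in either of the two replicates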;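 further: plate controls were DMSO wells with enzyme for no effect and buffer wells lacking enzyme for full effect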
* = called active by the depositor; i = inactive; x = no result given.

SMILES | hIAP block | bIAP act | mIAP act | bIAP inhibitor | hIAP activ | mIAP inh | mIAP inh conf | others
Nc1nonc1C(=O)N/N=C/c1ccc([N+](=O)[O-])o1 | -2 | 1 | 0.45 | 4 | 1 | 55* | 72*
CCN(CC)c1ccc(/C=C2\C(=O)NC(=O)N(CC3CCCO3)C2=O)cc1 (configuration not stated) | 5 | 0.2 | 0.89 | x | 0.95 | 11 | x
CCN(CC)c1ccc(/C=C2/C(=O)NC(=O)N(Cc3ccco3)C2=O)cc1 | -9 | 0.8 | 0.39 | 20 | 1.1 | 61* | 46*
N/C(=N\[N+](=O)[O-])N/N=C/c1ccc(O)cc1 | 17 | 1 | 0.98 | -2 | 0.83 | 2 | x
O=C(Nc1cccc(Cl)c1)OC1CN2CCC1CC2 (configuration not stated) | 7 | x | 4.4* | x | 0.93 | -342 | x
C=CCN1C(=O)NC(=O)/C(=C\c2ccc(-c3ccccc3[N+](=O)[O-])o2)C1=O | -7 | 1 | 0.89 | 0 | 1.1 | 11 | x
COC(=O)Cn1cc(/C=C2\C(=O)NC(=O)N(c3ccccc3)C2=O)c2ccccc21 | 37* | x | 0.98 | x | 0.63 | 2 | x | hIAP act confirm=34
CN(C)CCN(C(=O)COc1ccc(Cl)cc1)c1nc2cc3c(cc2s1)OCO3 | 23 | x | 1 | x | 0.77 | -2 | x
O=[N+]([O-])c1cc(S(=O)(=O)c2ccc(O)c([N+](=O)[O-])c2)ccc1O | 0 | 0.7 | 0.37 | 29 | 1 | 63* | 53*
O=C(O)Cn1cc(/C=C2\C(=O)NC(=O)N(Cc3ccco3)C2=O)c2ccccc21 | 1 | 1.1 | 0.43 | -8 | 0.99 | 57* | 58*
O=C1NC(=O)N(c2cccc(Cl)c2)C(=O)/C1=C\c1ccc(Sc2nc3ccccc3[nH]2)o1 | -7 | 1 | 0.54 | 0 | 1.1 | 46* | 50*
Cc1ccc(N2C(=O)/C(=C/c3ccc(CN(CCC#N)S(C)(=O)=O)o3)C(=O)NC2=S)cc1 | 6 | 1 | 0.53 | -1 | 0.94 | 47* | 44*
CCOC(=O)c1c(C)n(Cc2ccccc2)c2ccc(OCC(O)CN3C(=O)CNC3=O)cc12 (configuration not stated) | 13 | 1 | 0.93 | 4 | 0.87 | 7 | x
CN(C)c1ccc(/C=C2/C(=O)NC(=O)N(Cc3ccco3)C2=O)cc1 | -8 | 0.8 | 0.52 | 21 | 1.1 | 48* | 48*
Cc1cccc(C(O)(C(=O)NNC(=O)CN2CCN(C)CC2)c2cccc(C)c2)c1 | -75 | 2.3* | 1 | -129 | 1.7 | 0 | x
CN(C)c1nc(-c2ccccc2)[n+](C)s1 | 42* | 1 | 0.94 | 1 | 0.58 | 6 | x | hIAP act confirm=7
O=C1NC(=S)NC(=O)C1=Cc1ccc(Br)s1 | -6 | x | 0.4 | x | 1.1 | 60* | 76*
FC(F)(F)c1ccccc1CCN1CCNCC1 | 2 | x | 1 | x | 0.98 | -5 | x
COC(=O)C1=C(c2ccc(F)cc2OCc2ccccc2)C[C@@H]2CC[C@H]1N2C(=O)N1CCCC1 | -1 | x | 0.96 | x | 1 | 4 | x
CCOc1cccc(CNCCc2c(C)[nH]c3ccc(OC(F)(F)F)cc23)c1O | -41 | x | 0.96 | x | 1.4 | 4 | x
COC(=O)C1=C(c2cc3ccccc3o2)C[C@@H]2CC[C@H]1N2C(=O)NCCO | 9 | x | 0.98 | x | 0.91 | 2 | x
O=C1NC(=O)N(Cc2ccco2)C(=O)/C1=C\c1cccn1CCOc1ccc(Cl)cc1 | -12 | 0.9 | 0.51 | 15 | 1.1 | 49* | 50*
Cc1ccc(/C=C2/C(=O)NC(=O)N(C)C2=O)cc1 | -13 | 1 | 0.99 | -5 | 1.1 | 1 | x
CNS(=O)(=O)c1ccc(-c2ccc(C=C3C(=O)NC(=O)NC3=O)o2)cc1 | 9 | x | 0.81 | x | 0.91 | 19 | x
O=C1NC(=O)N(Cc2ccco2)C(=O)/C1=C/c1ccc(-c2cccc([N+](=O)[O-])c2)o1 | 14 | 0.9 | 0.39 | 15 | 0.86 | 61* | 68*
COc1ccc(OC)c(N2C(=O)NC(=O)/C(=C\c3ccc([N+](=O)[O-])s3)C2=O)c1 | 16 | 1 | 0.72 | -2 | 0.84 | 28 | x
CN1C(=O)NC(=O)/C(=C/c2ccc([N+](=O)[O-])s2)C1=O | 0 | x | 0.54 | x | 1 | 46* | 45*

Screening data: PubChem, Sanford-Burnham Center for Chemical Genomics
